Kir21 block = inhibitors of mouse Kir2.1 inward-rectifier potassium channel; Inward rectifier potassium channel 2 (Mus musculus), P35561; 0.85% of 310,000 active; HEK293-Kir2.1, FluxOR thallium flux fluorescence; active compounds read low; AID 1672, 2009; B-score at 10 µM;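 active = fluorescence ratio B-score at or below minus 3 SD of library scores, with starting-brightness B-score within 2 SD, cut at about -4.2 in these data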;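 also: channel flux triggered by added potassium and thallium sulfate stimulus; B-score of peak minus minimum fluorescence over baseline after thallium stimulus; more negative B-score means stronger Kir2.1 block with less thallium influx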
KCNK9 inh = KCNK9 potassium channel inhibitors, primary screen, HEK293 cells, thallium flux; FluxOR thallium flux fluorescence; active compounds read low; 1.2% of 310,000 active; Potassium channel subfamily K member 9 (Homo sapiens), Q9NPC2; B-score at 10 µM;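 active = ratio B-score over 3 SD below the library mean, with starting fluorescence within 5 SD of its mean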;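 also: negative B-score means less thallium flux so channel inhibition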
KCNQ1 pot = potentiators or activators of KCNQ1 channel, primary screen, cell-based, thallium flux, high-throughput | CHO-K1 KCNQ1, thallium flux FluxOR fluorescence; active compounds read high | 0.35% of 310,000 active | B-score at 10 µM | Potassium voltage-gated channel subfamily KQT member 1 (Homo sapiens), P51787;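 active = fluorescence ratio B-score, a plate-corrected score, at least three library SD, with initial intensity B-score within 5 SD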
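Assay system: stable KCNQ1 CHO-K1 line; medium: assay buffer, equal DMSO in all wells; timing: 90 min dye loading and 20 min compound exposure, both at room temperature; technique: kinetic FluxOR thallium fluorescence, 10-s 1-Hz baseline, 110-s post-stimulus read; read-out basis: B score of baseline-normalized fluorescence ratio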
KCNQ1 block = inhibitors of human KCNQ1 channel, primary screen, cell-based, thallium flux, high-throughput | AID 2642, 2010 | 1.3% of 310,000 active | Potassium voltage-gated channel subfamily KQT member 1 (Homo sapiens), P51787 | B-score at 10 µM | CHO-K1 KCNQ1, FluxOR thallium flux fluorescence; active compounds read high;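 active = compounds whose thallium flux B-score, printed positive for inhibition, exceeds three library SD while starting fluorescence stays within three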;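 also: channel opened by potassium depolarization with thallium stimulus after 20 min compound exposure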
KCNK3 block = human KCNK3 channel inhibitors, primary screen, CHO cells, FluxOR thallium flux, B-score | Potassium channel subfamily K member 3 (Homo sapiens), O14649 | FluxOR fluorescence; active compounds read low | B-score at 10 µM | 0.84% of 340,000 active | AID 602410, 2012;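 active = B-score under library mean minus 4 SD, starting fluorescence ratio at most library mean plus 5 SD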;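 also: more negative B-score means stronger inhibition of thallium flux through KCNK3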
Target sequence (O14649 whole entry, looked up): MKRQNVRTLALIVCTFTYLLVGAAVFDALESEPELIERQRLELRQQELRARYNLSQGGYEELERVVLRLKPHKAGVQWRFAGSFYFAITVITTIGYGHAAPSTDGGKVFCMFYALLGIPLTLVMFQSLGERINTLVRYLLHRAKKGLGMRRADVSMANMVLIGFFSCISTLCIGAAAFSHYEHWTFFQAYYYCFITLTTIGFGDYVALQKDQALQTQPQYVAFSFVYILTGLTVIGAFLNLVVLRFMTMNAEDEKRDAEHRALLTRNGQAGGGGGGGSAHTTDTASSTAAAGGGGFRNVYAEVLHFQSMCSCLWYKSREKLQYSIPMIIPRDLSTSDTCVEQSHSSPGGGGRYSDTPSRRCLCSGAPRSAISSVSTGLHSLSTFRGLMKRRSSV
hERG protect = hERG rescue from dofetilide block, primary screen, cell-based, CHO-hERG, FluxOR thallium flux, dofetilide IC70; Voltage-gated inwardly rectifying potassium channel KCNH2 (Homo sapiens), Q12809; dofetilide IC70 present; activation (rescue from dofetilide block), less the hit threshold, % at 10 µM; 0.51% of 310,000 active;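 active = activation above the mean of controls blocked by dofetilide plus 5 SD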;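 also: thallium influx through hERG after potassium depolarization seen as dye fluorescence rise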
KCNK9 inh conf = KCNK9 potassium channel inhibitors, confirmation, HEK293 cells, thallium flux, duplicate; AID 492992, 2010; shares compounds with KCNK9 inh; FluxOR thallium flux fluorescence; 43% of 4,900 active; inhibition, % at 10 µM;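 active = thallium signal inhibited by more than 5 SD of the compound-free buffer control wells, on both duplicate plates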
Kir21 sel = mouse Kir2.1 channel inhibition, confirmation, selectivity assay for KCNK9 modulator project, cell-based, HEK293, thallium flux | shares compounds with KCNK9 inh | 4% of 4,900 active | inhibition, % at 10 µM | Kir2.1 cells, FluxOR thallium flux fluorescence;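 active = thallium signal drop more than 5 SD beyond the mean of the no-compound control wells, seen in both duplicate plates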;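 also: signal is fluorescence rise after thallium addition divided by baseline fluorescence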
KCNK9 uninduced = thallium flux in non-induced HEK293 cells, confirmation, counter-screen for KCNK9 inhibitor project, cell-based, second counter screen, non-induced KCNK9-HEK293. 40% of 4,900 active. AID 492997, 2010. inhibition, % at 10 µM. FluxOR thallium flux. shares compounds with KCNK9 inh;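 active = thallium signal drop beyond 5 SD of the untreated control mean, on both duplicate plates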
Of the large screens only hits and unclear results are named; the others gave an inactive call (follow-up assays come after a bar, where shown). Hits are enriched below; roughly 3.7% of the tested compounds scored in any of these assays.

CCC(C)n1c(SCc2ccc([N+](=O)[O-])cc2)nc2ccsc2c1=O (stereo unspecified)	KCNK9 inh -13.1 | KCNK9 inh conf 69.0% | Kir21 sel inactive | KCNK9 uninduced 44.0%
COc1ccc(CC(=O)NCC2CCCN(Cc3cc(OC)cc(OC)c3)C2)cc1 (stereo unspecified)	none
CCc1ccc2c(c1)C(NC(C)=O)C(=O)N2CCN1CCOCC1 (stereo unspecified)	none
CN1CCN(CC(O)COc2ccc(Cl)cc2)CC1 (stereo unspecified)	none
Cc1nn(C(=O)c2nn(C)cc2[N+](=O)[O-])c(C)c1Br	none
O=S(=O)(c1ccccc1)N1N=C(c2cccs2)CC1c1ccc(Br)cc1 (stereo unspecified)	KCNK9 inh -13.4 | KCNK9 inh conf 37.0% | Kir21 sel inactive | KCNK9 uninduced 44.5%
O=C1c2cccc(OCc3ccc(F)cc3)c2CCN1Cc1ccccc1	KCNK9 inh -11 | KCNK9 inh conf 70% | Kir21 sel inactive | KCNK9 uninduced 48%
CCOC(=O)c1c(NC(=O)CSc2nnc(-c3ccc(OC)cc3)o2)sc2c1CCC2	none | KCNK9 inh conf inactive | Kir21 sel inactive | KCNK9 uninduced inactive
COC(=O)c1cccc(C(=O)N2CCCC(Nc3ccc(C)c(C)c3)C2)c1 (stereo unspecified)	none | KCNK9 inh conf inactive | Kir21 sel inactive | KCNK9 uninduced inactive
Cc1ccc(S(=O)(=O)N(Cc2ccccc2)c2ccccc2C(=O)Nc2ccccc2C(=O)NCc2ccco2)cc1	KCNK9 inh -9.6, KCNQ1 block 8 | KCNK9 inh conf inactive | Kir21 sel inactive | KCNK9 uninduced 34%
Cn1nccc1NC(=O)COCC(=O)O	none
Cc1ccccc1C(=O)Nc1ccnn1C1CCN(Cc2cnn(C(C)C)c2)CC1	none
Oc1ccc(C2=NN(c3ccccc3)C(c3ccc(F)cc3)C2)cc1 (stereo unspecified)	KCNK9 inh -11.5 | KCNK9 inh conf 42.5% | Kir21 sel inactive | KCNK9 uninduced 36.0%
CC/C(=N/Nc1ccccc1Cl)c1cnnc(-c2ccccc2)n1	KCNK9 inh -13.5 | KCNK9 inh conf inactive | Kir21 sel inactive | KCNK9 uninduced 38.0%
Cc1ccc(O)c(CNc2nc3ccccc3n2C(C)C)c1	none
Cc1cccc(OCc2nnc(SCC(=O)N3c4ccccc4CCc4ccccc43)o2)c1	none
Cc1ccc(C(=O)N2CCC(Cc3ccccc3)CC2)cc1S(=O)(=O)N1CCOCC1	none (no result: Kir21 block, KCNK9 inh, KCNQ1 pot, KCNQ1 block, hERG protect)
CCN(CC)S(=O)(=O)c1ccc(O)c(C(=O)OCC(=O)Nc2cc(C)c(C)cc2[N+](=O)[O-])c1	KCNK9 inh -11 | KCNK9 inh conf 32% | Kir21 sel inactive | KCNK9 uninduced 26%
CCOC(=O)Cc1c(C)nc2c(-c3ccc(OC)cc3)c(C)nn2c1C	none | KCNK9 inh conf inactive | Kir21 sel inactive | KCNK9 uninduced inactive
O=C(COc1ccc([N+](=O)[O-])cc1)Nn1cnnc1	none
Cc1ccc(N2C(=O)c3ccccc3NC2c2ccccc2O)cc1 (stereo unspecified)	none
O=C(COc1ccc2c(c1)CCC2)N1CCN(c2cccc(C(F)(F)F)c2)CC1	none | KCNK9 inh conf inactive | Kir21 sel inactive | KCNK9 uninduced inactive
O=C(CCCN1C(=O)c2ccccc2C1=O)Oc1ccc(F)cc1	none
CN(Cc1ccccc1F)C(=O)c1ccc(Oc2ccccc2)cc1	none | KCNK9 inh conf inactive | Kir21 sel inactive | KCNK9 uninduced inactive
CC(=O)Nc1cccc(OCC(O)Cn2cnc3ccccc32)c1 (stereo unspecified)	none
CCOC(=O)c1c(NC(=O)CSc2nnc(C)s2)sc2c1CCC(C)C2 (stereo unspecified)	KCNK9 inh -9.8 | KCNK9 inh conf inactive | Kir21 sel inactive | KCNK9 uninduced 52%
CCOc1ccc(CN(C)C(C)C(=O)NCc2ccccc2)cc1 (stereo unspecified)	none
C=C(C)Cn1c(C)cc(C)c(S(=O)(=O)c2cccc(C)c2)c1=O	KCNK9 inh -8.4 | KCNK9 inh conf 54% | Kir21 sel 44% | KCNK9 uninduced 44%
CCOc1ccccc1N/C=C(\C#N)c1nc2ccccc2n1C	KCNK9 inh -11 | KCNK9 inh conf inactive | Kir21 sel inactive | KCNK9 uninduced inactive
O=S(=O)(c1ccc(Cl)cc1)N1CCN=C1SCc1cccc(Cl)c1	none
CCOc1ccc(-c2nnc3ccc(SCC(=O)Nc4nc5ccc(C)cc5s4)nn23)cc1	KCNK9 inh -11 | KCNK9 inh conf 70% | Kir21 sel inactive | KCNK9 uninduced inactive
CC(C)c1ccc(NC(=O)NC(C)c2ccc3c(c2)OCO3)cc1 (stereo unspecified)	none
CC1(C)C2CC=C(/C=N/NC(=S)NCCc3ccccc3)C1C2 (stereo unspecified)	none | KCNK9 inh conf inactive | Kir21 sel inactive | KCNK9 uninduced inactive
Cc1cccc(NC(=S)N2CCC(C(=O)c3ccc(F)cc3)CC2)c1C	none
Cc1nn(Cc2ccc(Cl)cc2)c(=O)n1N(C)c1ncc(C(F)(F)F)cc1Cl	none | KCNK9 inh conf inactive | Kir21 sel inactive | KCNK9 uninduced inactive
Cc1onc(-c2ccc(Cl)cc2)c1-c1ccnn1S(=O)(=O)c1cccc(C(F)(F)F)c1	KCNK9 inh -11 | KCNK9 inh conf 55.0% | Kir21 sel inactive | KCNK9 uninduced 47.0%
COc1ccc(OC)c(CCNC(=O)c2ccc3c(c2)N(Cc2ccc(F)cc2)CCS3)c1	KCNK9 inh -11.4, KCNQ1 block 7, KCNK3 block -10 | KCNK9 inh conf 69.0% | Kir21 sel inactive | KCNK9 uninduced 32.5%
O=C(CSc1nnc(-c2ccc(Cl)cc2Cl)n1C1CCCCC1)N1CCCC1	none
